Active and inactive are the calls of the source. No cut-off for these calls is given here. Starred links: 1 amine or outer side, 2 acyl side, 3 side chain; linkers in the order of their positions; H or OH if unused. Positions of bridges follow the written chain, without caps; N, C: chain ends. Non-standard residues stand in square brackets, D forms with d. Residues, ends and D or L forms follow the SMILES beside them. *: point of attachment. hTyr(3S-OH,4S-OH,3'-OSO3H) = N[C@H](C(=O)O)[C@H](O)[C@@H](O)c1ccc(O)c(OS(=O)(=O)O)c1; Orn(4R-OH,5R-OH) = O=C([C@H](C[C@@H](O)[C@@H](O)N[*:3])N[*:1])[*:2]; Pro(3S-OH,4S-Me) = C[C@H]1CN[C@H](C(=O)O)[C@H]1O; X1 = CCCCCOc1ccc(-c2cc(-c3ccc(C(=O)*)cc3)no2)cc1; Gln(3R-OH) = NC(=O)C[C@@H](O)[C@H](N)C(=O)O; Hyp = O=C(O)[C@@H]1C[C@@H](O)CN1
Key:
Aspergillus fumigatus [1] = assay: Antifungal activity against Aspergillus fumigatus 293 infected in neutropenic BALB/c mouse lung assessed as swollen dysmorphic hyphal clusters at 10 mg/kg, ip administered as single dose 24 hrs before infection by light microscopy; type: functional, organism-based; set-up: dose 10 mg/kg
Summary of the method: (§1)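 Repeat experiments in the neutropenic intranasal-challenge model, five mice per dose, single i.p. dose 24 h pre-infection. Day +7 lungs fixed in 10% formaldehyde and stained with Grocott methenamine silver. Hyphal morphology and density assessed by light microscopy at ×100 and ×400.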

Aspergillus fumigatus [2] = assay: Antifungal activity against Aspergillus fumigatus 293 infected in neutropenic BALB/c mouse lung assessed as log reduction in fungal burden at 10 mg/kg, ip administered as single dose 24 hrs before infection; type: functional; settings: route intraperitoneal
Summary of the method: (§2)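 Same neutropenic BALB/c intranasal-challenge model; single i.p. dose in D5W given 24 h pre-infection; D5W controls. Lungs from 10-20 mice/group taken at day +7, or earlier at moribund euthanasia. A. fumigatus DNA quantified by real-time PCR as conidial equivalents; reduction expressed as log10 of median versus control.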

Aspergillus fumigatus [3] = assay: Antifungal activity against Aspergillus fumigatus 293 infected in neutropenic BALB/c mouse assessed as mouse survival at 5 mg/kg, ip administered as single dose 24 hrs prior to infection measured after 7 days relative to untreated control; type: functional; settings: route intraperitoneal
Summary of the method: (§3)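 Female BALB/c mice, 8 weeks old, 18-22 g. Neutropenia by cyclophosphamide 150 mg/kg i.p. on days −4, −1 and +3, plus cortisone acetate 250 mg/kg i.p. on day −1. Under isoflurane, 2.5 × 10^6 conidia given intranasally. Drug diluted in D5W, given once i.p. 24 h pre-infection; D5W controls; n = 20/group. Morbidity monitored 7 days; log-rank test.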

Aspergillus fumigatus [4] = assay: Antifungal activity against Aspergillus fumigatus 293 infected in neutropenic BALB/c mouse lung assessed as swollen dysmorphic hyphal clusters at 20 mg/kg, ip administered as single dose 24 hrs before infection by light microscopy; type: functional, organism-based; set-up: dose 20 mg/kg; summary of the method: as §1
Aspergillus fumigatus [5] = assay: Antifungal activity against Aspergillus fumigatus 293 infected in neutropenic BALB/c mouse lung assessed as log reduction in fungal burden at 5 mg/kg, ip administered as single dose 24 hrs before infection; type: functional; settings: route intraperitoneal; summary of the method: as §2
Aspergillus fumigatus [6] = assay: Antifungal activity against Aspergillus fumigatus 293 infected in neutropenic BALB/c mouse assessed as mouse survival at 20 mg/kg, ip administered as single dose 24 hrs before infection measured after 7 days relative to untreated control; type: functional; settings: route intraperitoneal; summary of the method: as §3
Aspergillus fumigatus [7] = assay: Antifungal activity against Aspergillus fumigatus 293 by Etest; type: functional
Summary of the method: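 Susceptibility of A. fumigatus 293 by Etest. Amphotericin B read as MIC; micafungin read as minimum effective concentration.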

Aspergillus fumigatus [8] = assay: Antifungal activity against Aspergillus fumigatus 293 infected in neutropenic BALB/c mouse lung assessed as log reduction in fungal burden at 20 mg/kg, ip administered as single dose 24 hrs before infection; type: functional; settings: route intraperitoneal; summary of the method: as §2
Aspergillus fumigatus [9] = assay: Antifungal activity against Aspergillus fumigatus 293 by broth-microdilution; type: functional; settings: read-out: MEC
Summary of the method: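 Broth microdilution following CLSI (NCCLS) approved standard M38-A. Amphotericin B read as MIC; micafungin read as minimum effective concentration.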

Row | SMILES | Activity (Aspergillus fumigatus [1]) | FC (Aspergillus fumigatus [2]) | Activity (Aspergillus fumigatus [3]) [%] | Activity (Aspergillus fumigatus [4]) | FC (Aspergillus fumigatus [5]) | Activity (Aspergillus fumigatus [6]) [%] | MEC (Aspergillus fumigatus [7]) [µg/mL] | FC (Aspergillus fumigatus [8]) | minimal effective concentration (Aspergillus fumigatus [9]) [µg/mL]
1 | CCCCCOc1ccc(-c2cc(-c3ccc(C(=O)N[C@H]4C[C@@H](O)[C@@H](O)NC(=O)[C@@H]5[C@@H](O)[C@@H](C)CN5C(=O)[C@H]([C@H](O)CC(N)=O)NC(=O)[C@H]([C@H](O)[C@@H](O)c5ccc(O)c(OS(=O)(=O)O)c5)NC(=O)[C@@H]5C[C@@H](O)CN5C(=O)[C@H]([C@@H](C)O)NC4=O)cc3)no2)cc1 [MICAFUNGIN] (X1-[Orn(4R-OH,5R-OH)]T[Hyp][hTyr(3S-OH,4S-OH,3'-OSO3H)][Gln(3R-OH)][Pro(3S-OH,4S-Me)]; lactam 1-C) | Active | 1.3 | 55 | Active | 1.3 | 55 | 0.25 | 0.7 | 0.25
2 | C[C@@H]1[C@H](O)[C@@H](C)/C=C/C=C/C=C/C=C/C=C/C=C/C=C/[C@H](O[C@@H]2O[C@H](C)[C@@H](O)[C@H](N)[C@@H]2O)C[C@@H]2O[C@](O)(C[C@@H](O)C[C@@H](O)[C@H](O)CC[C@@H](O)C[C@@H](O)CC(=O)O[C@H]1C)C[C@H](O)[C@H]2C(=O)O [AMPHOTERICIN B] |  |  |  |  |  |  |  |  | 0.25

— ChEMBL document CHEMBL1275536, “Efficacy of single-dose liposomal amphotericin B or micafungin prophylaxis in a neutropenic murine model of invasive pulmonary aspergillosis” (2008)
